Results reported in PMC6568325 (ACS chemical biology, 2018).

Legend:
CjMTAN [1] = target: T1, CjMTAN (Campylobacter jejuni subsp. jejuni, UniProt Z9IB28FKP7); experiment: CjMTAN substrate specificity, steady-state kinetics; format: biochemical; conditions: 25 °C; for Km / kcat: substrate of CjMTAN, 50 mM Hepes-KOH pH 7.4; for h (Hill coefficient): substrate saturation, sigmoidal fit, pH 7.4
In short: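 Recombinant N-terminally His6-tagged CjMTAN from strain 81-176, expressed in E. coli and Ni-NTA purified. Substrate varied from 1 to 100 µM, with stock concentrations set by A260. Reaction contained 1 U xanthine oxidase to convert released adenine to 2,8-dihydroxyadenine, read at 305 nm (15.5 mM–1 cm–1). Started with 50 nM enzyme and followed up to 5 min. Initial rates in duplicate or triplicate, fitted to Michaelis-Menten and/or allosteric sigmoidal equations.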

CjMTAN [2] = target: T1, CjMTAN; experiment: CjMTAN inhibition by transition-state analogues; format: biochemical; conditions: for Ki: from initial rates, MTA 1 mM, 25 °C, pH 7.4
C. jejuni [3] = experiment: C. jejuni growth IC50 on Mueller-Hinton agar; format: cell-based; conditions: Campylobacter jejuni, 144 h, read-out: IC50 C. jejuni growth
C. jejuni [4] = experiment: C. jejuni growth IC50 in liquid culture media; format: cell-based; conditions: Campylobacter jejuni, 16.4 h, read-out: IC50 C. jejuni growth

Compound | Km (CjMTAN [1]) [µM] | kcat (CjMTAN [1]) [s⁻¹] | Ki (CjMTAN [2]) [nM] | also measured
Nc1ncnc2c1ncn2[C@@H]1O[C@H](CCC(=O)c2cccc(C(=O)O)c2)[C@@H](O)[C@H]1O [6-amino-6-deoxyfutalosine] | 3.5 ± 0.4 | 0.27 ± 0.01 | – | –
CSC[C@H]1N[C@@H](c2c[nH]c3c(N)ncnc23)[C@H](O)[C@@H]1O [MTIA] | – | – | 32.3 ± 3.4 | –
CNC(C)C1CCC(N)C(OC2C(N)CC(N)C(OC3OCC(C)(O)C(NC)C3O)C2O)O1 (centres unmarked) [Gentamicin] | – | – | – | IC50 (C. jejuni [3]): 390 ± 60 nM; IC50 (C. jejuni [4]): 2100 ± 100 nM
CSC[C@H]1O[C@@H](n2ccc3c(N)ncnc32)[C@H](O)[C@@H]1O [MTT] | – | – | 22100 ± 6080 | –
Nc1ncnc2c1ncn2[C@@H]1O[C@H](CO)[C@@H](O)[C@H]1O [adenosine] | 7.5 ± 0.6 | 0.30 ± 0.01 | – | –
Nc1ncnc2c(CN3C[C@H](CO)[C@@H](O)C3)c[nH]c12 [DIA] | – | – | 2610 ± 332 | fold difference in affinity between MTDIA and DIA (CjMTAN [2]; MTDIA 2.9 nM vs DIA 2.7 μM): ~1000 fold
Nc1ncnc2c(CN3CC(O)C(CSc4ccc(Cl)cc4)C3)c[nH]c12 (centres unmarked) [pCPTDIA] | – | – | 4.8 ± 0.3 | –
CCCCSC[C@H]1CN(Cc2c[nH]c3c(N)ncnc23)C[C@@H]1O [BTDIA, BuS-DADMe-ImmA] | – | – | 4.1 ± 1 | slow-onset inhibition (CjMTAN [2]; CjMTAN): slow-onset tight-binding inhibitors
Nc1ncnc2c1ncn2[C@@H]1O[C@H](CSCC[C@H](N)C(=O)O)[C@@H](O)[C@H]1O [S-5′-Adenosyl-L-homocysteine, S-5′-adenosyl-L-homocysteine] | 12.2 ± 1.5 | 0.55 ± 0.03 | – | h (Hill coefficient) (CjMTAN [1]): 2.6 ± 0.7
Nc1ncnc2c(CN3CC(O)C(CSc4ccccc4)C3)c[nH]c12 (centres unmarked) [PhTDIA] | – | – | 5.3 ± 0.3 | –
C[C@H]1O[C@@H](n2cnc3c(N)ncnc32)[C@H](O)[C@@H]1O [5′-deoxyadenosine] | 21.4 ± 1.3 | 0.92 ± 0.02 | – | h (Hill coefficient) (CjMTAN [1]): 1.8 ± 0.2
5′-deoxy-5′-Pro-DADMe-ImmA [PDIA] | – | – | 5.1 ± 0.6 | –
5′-methylthioadenosine | 7.1 ± 0.7 | 0.80 ± 0.02 | – | –
